Test results published in ChEMBL document CHEMBL1122384, “Synthesis and evaluation of 24-(isopropyl[75Se]seleno)chol-5-en-3 beta-ol” (J Med Chem, 1983).

What was measured:
[1] = tested on: Rattus norvegicus; experiment: Tested for distribution of radioactivity in female rat tissue at 1 hr after intravenous administration in blood; assay type: ADME, organism-based; settings: in vivo
Procedure, shortened: (§1)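 Female Fischer 344 rats (160–180 g), food and water ad libitum, received 5–10 μCi i.v. via lateral tail vein (1 mL Tween 80–EtOH–saline) under light Et₂O anesthesia. At each time they were anesthetized and decapitated, and organs were rinsed in saline, blotted, weighed and gamma counted. Values are % dose/g, mean and range of 3 rats.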

[2] = tested on: Rattus norvegicus; experiment: Tested for distribution of radioactivity in female rat tissue at 1 hr after intravenous administration in kidney; assay type: ADME, organism-based; settings: in vivo; procedure, shortened: as §1
[3] = tested on: Rattus norvegicus; experiment: Tested for distribution of radioactivity in female rat tissue at 1 hr after intravenous administration in liver; assay type: ADME, organism-based; settings: in vivo; procedure, shortened: as §1
[4] = tested on: Rattus norvegicus; experiment: Tested for distribution of radioactivity in female rat tissue at 1 hr after intravenous administration in ovaries; assay type: ADME, organism-based; settings: in vivo; procedure, shortened: as §1
[5] = tested on: Rattus norvegicus; experiment: Tested for distribution of radioactivity in female rat tissue at 21 day after intravenous administration in adrenal; assay type: ADME, organism-based; settings: in vivo, 504 h; procedure, shortened: as §1
[6] = tested on: Rattus norvegicus; experiment: Tested for distribution of radioactivity in female rat tissue at 21 day after intravenous administration in blood; assay type: ADME, organism-based; settings: in vivo, 504 h; procedure, shortened: as §1
[7] = tested on: Rattus norvegicus; experiment: Tested for distribution of radioactivity in female rat tissue at 21 day after intravenous administration in kidney; assay type: ADME, organism-based; settings: in vivo, 504 h; procedure, shortened: as §1
[8] = tested on: Rattus norvegicus; experiment: Tested for distribution of radioactivity in female rat tissue at 21 day after intravenous administration in liver; assay type: ADME, organism-based; settings: in vivo, 504 h; procedure, shortened: as §1
[9] = tested on: Rattus norvegicus; experiment: Tested for distribution of radioactivity in female rat tissue at 21 day after intravenous administration in ovaries; assay type: ADME, organism-based; settings: in vivo, 504 h; procedure, shortened: as §1
[10] = tested on: Rattus norvegicus; experiment: Tested for distribution of radioactivity in female rat tissue at 24 hr r after intravenous administration in adrenal; assay type: ADME, organism-based; settings: in vivo; procedure, shortened: as §1
[11] = tested on: Rattus norvegicus; experiment: Tested for distribution of radioactivity in female rat tissue at 24 hr r after intravenous administration in blood; assay type: ADME, organism-based; settings: in vivo; procedure, shortened: as §1
[12] = tested on: Rattus norvegicus; experiment: Tested for distribution of radioactivity in female rat tissue at 24 hr r after intravenous administration in liver; assay type: ADME, organism-based; settings: in vivo; procedure, shortened: as §1
[13] = tested on: Rattus norvegicus; experiment: Tested for distribution of radioactivity in female rat tissue at 14d ay after intravenous administration in adrenal; assay type: ADME, organism-based; settings: in vivo; procedure, shortened: as §1
[14] = tested on: Rattus norvegicus; experiment: Tested for distribution of radioactivity in female rat tissue at 24 hr r after intravenous administration in ovaries; assay type: ADME, organism-based; settings: in vivo; procedure, shortened: as §1
[15] = tested on: Rattus norvegicus; experiment: Tested for distribution of radioactivity in female rat tissue at 3 day after intravenous administration in adrenal; assay type: ADME, organism-based; settings: in vivo, 72 h; procedure, shortened: as §1
[16] = tested on: Rattus norvegicus; experiment: Tested for distribution of radioactivity in female rat tissue at 3 day after intravenous administration in blood; assay type: ADME, organism-based; settings: in vivo, 72 h; procedure, shortened: as §1
[17] = tested on: Rattus norvegicus; experiment: Tested for distribution of radioactivity in female rat tissue at 3 day after intravenous administration in kidney; assay type: ADME, organism-based; settings: in vivo, 72 h; procedure, shortened: as §1
[18] = tested on: Rattus norvegicus; experiment: Tested for distribution of radioactivity in female rat tissue at 18 hr after intravenous administration in liver; assay type: ADME, organism-based; settings: in vivo; procedure, shortened: as §1
[19] = Adrenal/Tissue ratio calculated from percent dose per gram of tissue determined after 1 day intravenous administration from lung; assay type: functional
Procedure, shortened: (§2)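 Female Fischer 344 rats (160–180 g), fed ad libitum. Steroid dissolved in EtOH, formulated in Tween 80–EtOH–saline, 5–10 μCi in 1 mL given into a lateral tail vein under light Et₂O anesthesia. Organs removed 1 day post-injection, rinsed, blotted, weighed and gamma counted, 3 rats per time point. Ratios taken from adrenal vs tissue % dose/g.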

[20] = Adrenal/Tissue ratio calculated from percent dose per gram of tissue determined after 1 day intravenous administration from ovaries; assay type: functional; procedure, shortened: as §2
[21] = Adrenal/Tissue ratio calculated from percent dose per gram of tissue determined after 1 day intravenous administration from pancreas; assay type: functional
Procedure, shortened: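 Female Fischer 344 rats (160–180 g), food and water ad libitum, lightly anaesthetized with Et2O. [75Se]-labelled steroid was given in Tween 80–EtOH–saline, 5–10 μCi, by lateral tail-vein injection. Rats were killed by decapitation under Et2O; organs were rinsed, blotted, weighed and gamma-counted. Adrenal/tissue ratio is from % dose/g, mean of three rats per time point.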

[22] = Adrenal/Tissue ratio calculated from percent dose per gram of tissue determined after 1 day intravenous administration from spleen; assay type: functional; procedure, shortened: as §2
[23] = Adrenal/Tissue ratio calculated from percent dose per gram of tissue determined after 1 day intravenous administration from blood; assay type: functional; procedure, shortened: as §2
[24] = Adrenal/Tissue ratio calculated from percent dose per gram of tissue determined after 1 day intravenous administration from kidney; assay type: functional; procedure, shortened: as §2
[25] = Adrenal/Tissue ratio calculated from percent dose per gram of tissue determined after 1 day intravenous administration from liver; assay type: functional; procedure, shortened: as §2
[26] = species: Homo sapiens; experiment: Adsorbed radiation dose value was calculated to human small intestine; assay type: functional
Procedure, shortened: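 Human absorbed radiation dose estimated by the standard MIRD method from rat tissue distribution (% dose/g, 1 h–21 days) and excretion data. Excretion came from three individually caged female rats, with urine and feces collected daily over 21 days.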

[27] = tested on: Rattus norvegicus; experiment: Tested for distribution of radioactivity in female rat tissue at 24 hr r after intravenous administration in kidney; assay type: ADME, organism-based; settings: in vivo; procedure, shortened: as §1
[28] = tested on: Rattus norvegicus; experiment: Tested for distribution of radioactivity in female rat tissue at 6 hr after intravenous administration in ovaries; assay type: ADME, organism-based; settings: in vivo
Procedure, shortened: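 Female Fischer 344 rats (160–180 g), food and water ad libitum. Se-75-labeled steroid dissolved in EtOH, formulated in Tween 80–EtOH–saline; 5–10 μCi in 1 mL injected into a lateral tail vein under light Et₂O anesthesia. At each time point, 3 rats killed by decapitation under Et₂O. Organs rinsed with saline, blotted, weighed and gamma counted. Values are % dose/g, mean and range.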

Q: For `CC(C)[Se]CCC[C@H](C)[C@H]1CC[C@H]2[C@@H]3CC=C4C[C@@H](O)CC[C@]4(C)[C@H]3CC[C@]12C`, which Dose/g [1] is on record?
A: 3.97%

Q: What about the Dose/g [2] of the same molecule?
A: 1.31%

Q: What about the Dose/g [3] of the same molecule?
A: 6.73%

Q: What about the Dose/g [4] of the same molecule?
A: 2.24%

Q: What about the Dose/g [5] of the same molecule?
A: 15.22%

Q: And the Dose/g [6]?
A: 0.11%

Q: What about the Dose/g [7] of the same molecule?
A: 0.64%

Q: And the Dose/g [8]?
A: 0.34%

Q: What about the Dose/g [9] of the same molecule?
A: 2.52%

Q: What about the Dose/g [10] of the same molecule?
A: 47.75%

Q: What about the Dose/g [11] of the same molecule?
A: 0.71%

Q: And the Dose/g [12]?
A: 1.76%

Q: What about the Dose/g [13] of the same molecule?
A: 18.23%

Q: And the Dose/g [14]?
A: 5.29%

Q: What about the Dose/g [15] of the same molecule?
A: 32.32%

Q: And the Dose/g [16]?
A: 0.38%

Q: What about the Dose/g [17] of the same molecule?
A: 1.48%

Q: What about the Dose/g [18] of the same molecule?
A: 2.78%

Q: What about the Ratio [19] of the same molecule?
A: 10.9

Q: What about the Ratio [20] of the same molecule?
A: 9

Q: And the Ratio [21]?
A: 46.4

Q: And the Ratio [22]?
A: 19.2

Q: What about the Ratio [23] of the same molecule?
A: 67.3

Q: And the Ratio [24]?
A: 30

Q: What about the Ratio [25] of the same molecule?
A: 27.1

Q: And the Dose [26]?
A: 3.5 rd mCi-1

Q: What about the Dose/g [27] of the same molecule?
A: 1.59%

Q: What about the Dose/g [28] of the same molecule?
A: 4.95%
